ChEMBL document CHEMBL3244277, “Study of trans-cyclopropylbis (diketopiperazine) and chelating agents related to ICRF 159. Cytotoxicity, mutagenicity, and effects on scheduled and unscheduled DNA synthesis” (J Med Chem, 1977)

Columns and labels:
V79-4 [1] = experiment: Inhibition of scheduled DNA synthesis in chinese hamster V79-4 cells assessed as DNA synthesis at 10^-3 M measured at 10 hrs by [3H]thymidine uptake /autoradiography (reference value: 81.7 %); type: functional, Cricetulus griseus; design: scale not given: the % may be the effect or the level left
V79-4 [2] = experiment: Inhibition of scheduled DNA synthesis in chinese hamster V79-4 cells assessed as DNA synthesis at 10^-4 M measured at 10 hrs by [3H]thymidine uptake /autoradiography (reference value: 81.7 %); type: functional, Cricetulus griseus; design: scale not given: the % may be the effect or the level left
V79-4 [3] = experiment: Inhibition of scheduled DNA synthesis in chinese hamster V79-4 cells assessed as DNA synthesis at 10^-5 M measured at 10 hrs by [3H]thymidine uptake /autoradiography (reference value: 81.7 %); type: functional, Cricetulus griseus; design: scale not given: the % may be the effect or the level left
[4] = Cytotoxicity against chinese hamster V79-4 cells assessed as survival using 5 x 10^5 cells per plate at 10^-3 M after 24 hrs; type: cell-based, Cricetulus griseus; settings: read-out: Survival
Procedure, shortened: (§1)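 Chinese hamster V-79A cells were seeded in 100-mm dishes, allowed to attach for 2 h, then exposed for 24 h to drug diluted from PBS stocks into Eagle's MEM with 15% fetal calf serum. Cells were rinsed twice in Hank's salt solution and grown drug-free for 7 days at 37 °C in 5% CO2. Colonies were stained with hematoxylin/eosin and counted; each value is the mean of eight plates.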

[5] = Cytotoxicity against chinese hamster V79-4 cells assessed as survival using 5 x 10^5 cells per plate at 10^-4 M after 24 hrs; type: cell-based, Cricetulus griseus; settings: read-out: Survival; procedure, shortened: as §1
[6] = Cytotoxicity against chinese hamster V79-4 cells assessed as survival using 1 x 10^5 cells per plate at 10^-4 M after 24 hrs; type: cell-based, Cricetulus griseus; settings: read-out: Survival; procedure, shortened: as §1
[7] = Cytotoxicity against chinese hamster V79-4 cells assessed as survival using 5 x 10^5 cells per plate at […] after 24 hrs; type: cell-based, Cricetulus griseus; settings: read-out: Survival
[8] = Cytotoxicity against chinese hamster V79-4 cells assessed as survival using 1 x 10^5 cells per plate at […] after 24 hrs; type: cell-based, Cricetulus griseus; settings: read-out: Survival
V79-4 [9] = experiment: Induction of unscheduled DNA synthesis in chinese hamster V79-4 cells assessed as DNA synthesis at 10^-3 M measured at 8 hrs by [3H]thymidine uptake /autoradiography in presence of 2 x 10^-3 M hydroxyurea; settings: Cricetulus griseus, v79-4, 8 h, 1000 µM
V79-4 [10] = experiment: Induction of unscheduled DNA synthesis in chinese hamster V79-4 cells assessed as DNA synthesis at 10^-3 to 10^-5 M measured at 8 hrs by [3H]thymidine uptake /autoradiography in presence of 2 x 10^-3 M hydroxyurea; settings: Cricetulus griseus, v79-4, 8 h
V79-4 [11] = experiment: Induction of unscheduled DNA synthesis in chinese hamster V79-4 cells assessed as DNA synthesis at 10^-4 to 10^-5 M measured at 0 to 5 hrs by [3H]thymidine uptake /autoradiography in presence of 2 x 10^-3 M hydroxyurea; settings: Cricetulus griseus
V79-4 [12] = experiment: Mutagenicity in chinese hamster V79-4 cells assessed as mutation frequency measured per 5 x 10^5 cells per plate at 10^-4 M after 24 hrs relative to control; type: toxicity, cell-based, Cricetulus griseus; settings: v79-4, 24 h, 100 µM
Procedure, shortened: (§2)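 V-79A cells plated at 5×10⁵ or 1×10⁵ per dish in MEM + 5% FCS and allowed 2 h to attach. Exposed 24 h at 37 °C to 10⁻³–10⁻⁵ M drug or none, washed in PBS, then grown 12 days in MEM + 10% FCS with 10⁻³ M ouabain. Resistant colonies were counted after hematoxylin/eosin staining, averaging 20 plates, and expressed per 5×10⁵ cells.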

V79-4 [13] = experiment: Mutagenicity in chinese hamster V79-4 cells assessed as mutation frequency measured per 1 x 10^5 cells per plate at 10^-4 M after 24 hrs relative to control; type: toxicity, cell-based, Cricetulus griseus; settings: v79-4, 24 h, 100 µM
V79-4 [14] = experiment: Mutagenicity in chinese hamster V79-4 cells assessed as mutation frequency measured per 5 x 10^5 cells per plate at 10^-5 M after 24 hrs relative to control; type: toxicity, cell-based, Cricetulus griseus; settings: v79-4, 24 h, 10 µM; procedure, shortened: as §2
V79-4 [15] = experiment: Inhibition of scheduled DNA synthesis in chinese hamster V79-4 cells assessed as DNA synthesis at 10^-3 M measured at 10 hrs by [3H]thymidine uptake /autoradiography (reference value: 83.3 %); type: functional, Cricetulus griseus; design: scale not given: the % may be the effect or the level left
V79-4 [16] = experiment: Inhibition of scheduled DNA synthesis in chinese hamster V79-4 cells assessed as DNA synthesis at 10^-4 M measured at 10 hrs by [3H]thymidine uptake /autoradiography (reference value: 83.3 %); type: functional, Cricetulus griseus; design: scale not given: the % may be the effect or the level left
V79-4 [17] = experiment: Inhibition of scheduled DNA synthesis in chinese hamster V79-4 cells assessed as DNA synthesis at 10^-5 M measured at 10 hrs by [3H]thymidine uptake /autoradiography (reference value: 83.3 %); type: functional, Cricetulus griseus; design: scale not given: the % may be the effect or the level left
[18] = Cytotoxicity against chinese hamster V79-4 cells assessed as survival using 1 x 10^5 cells per plate at 10^-3 M after 24 hrs; type: cell-based, Cricetulus griseus; settings: read-out: Survival; procedure, shortened: as §1
V79-4 [19] = experiment: Inhibition of scheduled DNA synthesis in chinese hamster V79-4 cells assessed as DNA synthesis at 10^-3 M measured at 10 hrs by [3H]thymidine uptake /autoradiography (reference value: 85.2 %); type: functional, Cricetulus griseus; design: scale not given: the % may be the effect or the level left
V79-4 [20] = experiment: Inhibition of scheduled DNA synthesis in chinese hamster V79-4 cells assessed as DNA synthesis at 10^-4 M measured at 10 hrs by [3H]thymidine uptake /autoradiography (reference value: 85.2 %); type: functional, Cricetulus griseus; design: scale not given: the % may be the effect or the level left
V79-4 [21] = experiment: Inhibition of scheduled DNA synthesis in chinese hamster V79-4 cells assessed as DNA synthesis at 10^-5 M measured at 10 hrs by [3H]thymidine uptake /autoradiography (reference value: 85.2 %); type: functional, Cricetulus griseus; design: scale not given: the % may be the effect or the level left
V79-4 [22] = experiment: Induction of unscheduled DNA synthesis in chinese hamster V79-4 cells assessed as DNA synthesis at 10^-3 to 10^-5 M measured at 0 to 8 hrs by [3H]thymidine uptake /autoradiography in presence of 2 x 10^-3 M hydroxyurea; settings: Cricetulus griseus

Row | SMILES | viability at 24 h, 1000 µM [4] | viability at 24 h, 100 µM [5] | viability at 24 h, 100 µM [6] | viability at 24 h, 10 µM [7] | viability at 24 h, 10 µM [8] | Activity (V79-4 [9]) | Activity (V79-4 [11]) | viability at 24 h, 1000 µM [18] | also measured
1 | CC(CN(CC(=O)O)CC(=O)O)N(CC(=O)O)CC(=O)O (centres undefined) | 1% | 85% | 85% | 94% | 94% | Toxic | Non-toxic |  | Activity (V79-4 [1]): 61.1%; Activity (V79-4 [2]): 64.7%; Activity (V79-4 [3]): 69.2%; Activity (V79-4 [10]): Toxic
2 | O=C1CN([C@H]2C[C@@H]2N2CC(=O)NC(=O)C2)CC(=O)N1 (relative stereo) | 30% | 50% | 50% | 70% | 70% | Toxic | Non-toxic | 30% | Activity (V79-4 [12]): Non-toxic; Activity (V79-4 [13]): Non-toxic; Activity (V79-4 [14]): Non-toxic; Activity (V79-4 [15]): 76.3%; Activity (V79-4 [16]): 78.3%; Activity (V79-4 [17]): 82.2%
3 | COC(=O)CN(CC(=O)OC)[C@@H]1C[C@H]1N(CC(=O)OC)CC(=O)OC (relative stereo) | 0.02% | 2% | 2% | 90% | 90% |  |  | 0.02% | 
4 | O=C(O)CN(CC(=O)O)[C@@H]1C[C@H]1N(CC(=O)O)CC(=O)O (relative stereo) | 0.04% | 0.6% |  | 10% | 10% |  |  |  | Activity (V79-4 [19]): 7.3%; Activity (V79-4 [20]): 75.5%; Activity (V79-4 [21]): 83.8%; Activity (V79-4 [22]): Toxic
